Holding throughout (assay type): ADME, organism-based
Data set [1] deals with Femur. Put plainly: Biodistribution in CD1 mouse flushed femur at 300 kBq, iv after 30 mins by gamma counting. Conditions: in vivo, 0.5 h. The method in brief: (§1)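 Female CD-1 mice received [18F]1 (300 kBq) i.v.; 3–6 animals per time point anesthetized at 5, 30, 60 or 120 min p.i., blood and urine collected, animals euthanized by cervical dislocation, organs dissected and weighed. Radioactivity counted in a calibrated gamma counter; % ID/g = tissue counts / initial dose counts / tissue weight; means with SD.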

A further data set deals with Brain. Put plainly: Biodistribution in CD1 mouse brain at 300 kBq, iv after 60 mins by gamma counting. Conditions: in vivo, 1 h. In short, it runs like this: as §1
The test system of data set [2] is Femur. Put plainly: Biodistribution in CD1 mouse femur at 300 kBq, iv after 60 mins by gamma counting. Conditions: in vivo, 1 h. In short, it runs like this:
as §1

The test system of data set [3] is Femur. The data set is described as follows: Biodistribution in CD1 mouse femur at 300 kBq, iv after 30 mins by gamma counting. Conditions: in vivo, 0.5 h. The method in brief: as §1

With `[18F]CC1OC2(CCN(Cc3ccccc3)CC2)c2ccccc21` (centres undefined), the Drug uptake with Femur [1] stood at 1.42 % ID/g; in the data set with Brain it was 2.99 % ID/g; in the data set on Femur [2], 1.75 % ID/g; in the data set on Femur [3], 4.34 % ID/g.

These data come from ChEMBL document CHEMBL1938297, “Synthesis, radiofluorination and pharmacological evaluation of a fluoromethyl spirocyclic PET tracer for central σ1 receptors and comparison with fluoroalkyl homologs” (Bioorg Med Chem, 2012).
